# Screening results from PubChem.
# PG9 Ab binder = binders of HIV-1 gp120 antibody PG9, primary screen, biochemical, TR-FRET | HIV-1 gp120 / PG9 antibody interaction | TR-FRET gp120-PG9 antibody binding | inhibition, % at 6.7 µM | hit rate 0.43% among 360,000 | AID 624416, 2012; in the data active means inhibition above about 8.5%
# NR2E3 ag-1 = inhibitors of NR2E3-RetCOR corepressor binding, primary screen, NR2E3 agonist project, biochemical, TR-FRET, GST-NR2E3, biotin-RetCOR; inhibition of corepressor binding, % at 4.78 µM; Photoreceptor-specific nuclear receptor (Homo sapiens), Q9Y5X4; 1536-well; hit rate 0.12% among 320,000;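 active means percent inhibition above the cutoff of mean plus 3 SD of all tested compounds, set per screening campaign, cut at about 20% in these data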;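 further: 0% = DMSO wells and 100% = biotin wells as full block of FRET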
#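 system = GST-tagged NR2E3 plus biotinylated RetCOR corepressor | input = 1.35 nM GST-NR2E3 | also added = 7 nM biotin-RetCOR | schedule = 5 h incubation at 4 °C | measured by = TR-FRET with europium anti-GST and streptavidin-D2, 340 nm excitation | read-out = percent loss of FRET ratio relative to control wells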
# NR1D1 modulator = modulators of Rev-erb alpha DNA binding, primary screen, biochemical, FITC-DNA, fluorescence polarization, uHTS; Nuclear receptor subfamily 1 group D member 1 (Homo sapiens), P20393; Rev-erbα–FITC-DNA binding, 90 min; activity, % at 10 µM; hit rate 0.79% among 370,000;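 active means activity above about 14%, limit read from the data; passing the limit was not always enough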;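 further: 0% = DMSO wells with 35 nM protein and 100% = DMSO wells with 750 nM protein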
# Target sequence (P20393 whole entry, looked up): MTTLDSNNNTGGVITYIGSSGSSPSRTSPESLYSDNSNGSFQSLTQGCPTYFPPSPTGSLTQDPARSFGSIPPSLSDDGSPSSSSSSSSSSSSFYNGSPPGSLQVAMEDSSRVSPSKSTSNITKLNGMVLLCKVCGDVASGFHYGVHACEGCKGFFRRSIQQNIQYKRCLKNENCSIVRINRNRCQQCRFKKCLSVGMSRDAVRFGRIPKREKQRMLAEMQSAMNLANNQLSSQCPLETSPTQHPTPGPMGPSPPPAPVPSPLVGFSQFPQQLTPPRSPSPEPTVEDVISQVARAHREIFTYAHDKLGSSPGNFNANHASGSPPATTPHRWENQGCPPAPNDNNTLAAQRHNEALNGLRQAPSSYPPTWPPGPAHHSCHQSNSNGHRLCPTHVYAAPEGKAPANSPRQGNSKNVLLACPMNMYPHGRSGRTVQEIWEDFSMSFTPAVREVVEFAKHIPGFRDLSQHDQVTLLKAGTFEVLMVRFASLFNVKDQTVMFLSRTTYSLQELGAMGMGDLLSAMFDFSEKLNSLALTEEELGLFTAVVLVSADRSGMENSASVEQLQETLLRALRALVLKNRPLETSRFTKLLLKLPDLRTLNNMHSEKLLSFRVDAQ
# NR2E3 ag-2 = NR2E3 agonists in two-hybrid cells, primary screen, cell-based, luminescence, CHO-S, Gal4-NCOR/VP16-NR2E3 | luciferase | inhibition of corepressor binding, % at 3.98 µM | hit rate 0.35% among 360,000 | AID 602229, 2012;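 active means inhibition above the mean of all tested compounds plus 3 SD, cut at about 70% in these data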;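 further: 0% = DMSO with NR2E3 transfected cells and 100% = cells lacking NR2E3 construct; higher means lower luciferase signal from less NR2E3 corepressor binding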
# NR2E3 ag confirm = NR2E3 agonist confirmation in cells, cell-based, luminescence, CHO-S two-hybrid; AID 624378, 2012; inhibition, % at 3.98 µM; hit rate 51% among 2,300; shares compounds with NR2E3 ag-2; CHO-S mammalian two-hybrid NR2E3-NCOR, luciferase luminescence;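 active means average inhibition above a cutoff equal to the mean inhibition of all tested compounds plus one SD, cut at about 70% in these data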;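 further: 0% = DMSO in NR2E3 cells and 100% = DMSO in cells lacking NR2E3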
# GAL4-VP16 luc = GAL4-VP16 reporter modulators, confirmation, counter-screen for NR2E3 agonist project, cell-based, luminescence, CHO-S, high throughput | CHO-S GAL4-VP16 luciferase reporter | inhibition, % at 3.98 µM | shares compounds with NR2E3 ag-2 | hit rate 29% among 2,300;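 active means mean inhibition above a cutoff equal to the average over all tested compounds plus one standard deviation, cut at about 70% in these data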;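 further: luciferase from a UAS reporter driven by GAL4-VP16 transactivation; 0% = DMSO with VP16-transfected cells and 100% = DMSO with cells lacking VP16; higher means less reporter light so more repression of VP16 activity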
# The depositor's hits bear a star; . = not tested or not shown. Compounds with a hit are over-represented: about 1.5% of the library has one in this group of screens.
SMILES,PG9 Ab binder,NR2E3 ag-1,NR1D1 modulator,NR2E3 ag-2,NR2E3 ag confirm,GAL4-VP16 luc
CC[C@H](CO)Nc1nc(Nc2cccc(Cl)c2)c2ncn(C(C)C)c2n1,0,3,1,92*,74*,66
O=C(NCc1cccc(Cl)c1)c1cc(COc2ccc3ncccc3c2)on1,0,-4,-2,76*,95*,79*
COc1ccccc1NS(=O)(=O)c1ccc(N/N=C/C=C/c2ccccc2[N+](=O)[O-])c([N+](=O)[O-])c1,1,0,6,4,.,.
COc1ccc(S[C@]2(C(=O)N3CCN(C(C)=O)CC3)CC(=O)N(C(=O)CCc3ccccc3)[C@@H]2c2ccc(OC)cc2)cc1,.,.,1,.,.,.
CCOC(=O)N1CCN(C(=O)C[C@H]2C[C@@]3(C(=O)OC)C(=C[C@H](C(C)C)O[C@@H]3C3CC3)N(CCC3=CCCCC3)C2=O)CC1,.,.,-7,.,.,.
CC(=O)c1ccc(OCc2cc(C(=O)N3CC[C@@H]4CCCC[C@H]4C3)no2)cc1,1,1,-6,-80,.,.
CN1c2ccccc2SC2C(c3ccccc3)=NOC21 (stereo not given),-1,.,-1,-10,.,.
O=C1c2ccccc2S(=O)(=O)N1Cc1nnc(-c2ccccc2Br)o1,0,.,0,-28,.,.
O=C(CSc1nnc(COc2ccccc2)n1-c1ccccc1)Nc1ccc(S(=O)(=O)Nc2nccs2)cc1,.,.,-1,.,.,.
Cc1ccc(S(=O)(=O)NCc2ccncc2)cc1C,1,4,-1,62,92*,76*
O=C(Nc1ccc(Br)cc1)c1cccc(S(=O)(=O)Nc2cnc3ccccc3c2)c1,-2,2,-1,84*,98*,86*
CCCC(=O)N(CC(=O)Nc1sc(C)c(C)c1C(N)=O)Cc1ccccc1,1,2,0,4,.,.
Cc1ccc(F)cc1CNC(=O)c1cc(COc2ccc3ncccc3c2)on1,-1,5,5,79*,96*,86*
O=C1N(Cc2ccccc2)c2ccccc2OC1(F)F,1,.,3,-16,.,.
COc1ccc(C(=O)c2c(-c3ccc(OC)cc3)oc3ccc(-c4cc(OC)c(OC)c(OC)c4)cc23)cc1,1,-5,13,-27,.,.
CC(=O)NCC(=O)NC1CCCc2c1cnn2-c1ccc(C(C)(C)C)cc1 (stereo not given),1,0,6,12,.,.
COC(=O)C1CN(Cc2ccc(OC)cc2)CCS(=O)(=O)N1Cc1cn(Cc2ccc(Cl)cc2)nn1 (stereo not given),.,.,6,.,.,.
COc1c(C(=O)Nc2ccc(Br)cn2)ccc2ccccc12,1,-2,1,-80,.,.
Cc1ccc(-c2nc(CS(=O)CC(=O)N3CCN(c4ccc(F)cc4)CC3)c(C)o2)cc1 (stereo not given),-3,3,-2,53,29,40
CN(C)c1ccc(C=c2c3ccccc3n3c2c2c([n+]3C)CCCC2)cc1,-14,.,17,96*,100*,91*
S=c1nc2ccccc2c2nc(-c3ccccc3Br)[nH]n12,0,7,-3,78*,-9,-12
COC(=O)C1CN(Cc2cn(Cc3ccc(OC)cc3)nn2)CCS(=O)(=O)N1Cc1ccccc1 (stereo not given),.,.,-5,.,.,.
CCN(CC)CCN1C(=O)C(O)=C(C(=O)c2ccco2)C1c1ccccn1 (stereo not given),-1,1,-1,7,.,.
COc1cc(Br)c(C[N+]2(CCOCCC3CCC4CC3C4(C)C)CCOCC2)cc1OC (stereo not given),.,.,6,.,.,.
O=C(CCC(=O)N1CCCC1)Nc1ccc(Cl)c(Cl)c1,-2,1,-1,2,.,.
SMILES,PG9 Ab binder,NR2E3 ag-1,NR1D1 modulator,NR2E3 ag-2,NR2E3 ag confirm,GAL4-VP16 luc
O=C(c1ccccc1)N1CC[C@H]2[C@H](CCCN2Cc2cc(F)cc(F)c2)C1,.,.,-3,.,.,.
O=C(Nc1ccc([N+](=O)[O-])cc1)Nc1ccc(OC(F)F)c(Cl)c1,0,6,4,98*,99*,94*
CC(=O)c1c(C)[nH]c(C(=O)OCC(=O)Nc2ccc(C)cc2[N+](=O)[O-])c1C,2,5,-4,82*,98*,90*
CCc1cccc(CC)c1NC(=S)NCCc1c(C)[nH]c2ccc(C)cc12,-1,4,-5,71*,19,6
COc1ccc(NC(=O)c2sc(=O)n(Cc3ccc(F)c(Cl)c3)c2C)cc1OC,0,.,7,57,76*,28
Cc1ccccc1CN1CCCCC(NC(=O)Nc2ccccc2-c2ccccc2)C1=O (stereo not given),.,.,2,.,.,.
Cc1ccc(-n2ncc(C#N)c2N)cc1,-1,7,-3,-5,.,.
Cc1cc(C(=O)COC(=O)c2cccnc2Cl)c(C)n1CC1CCCO1 (stereo not given),-2,9,-2,60,47,10
O=c1cc(CCl)[nH]c2nc3ccccc3n12,-2,1,-4,17,.,.
CCn1c(C)cc(C(=O)COC(=O)c2ccccc2[N+](=O)[O-])c1C,.,.,.,105*,89*,87*
COc1ccc(CCOC(=O)c2ccc(N)c([N+](=O)[O-])c2)cc1,2,4,-2,50,26,46
CCCc1cc(=O)n2nc(N3CCC(C(=O)N4CCN(c5ccc(OC)cc5)CC4)CC3)sc2n1,-1,0,4,69,75*,55
CC(C)Nc1nc(NCCOc2ccccc2Cl)c2sc(-c3ccccc3)cc2n1,1,.,-1,48,18,14
CN(CCOC(=O)c1occ2ccccc12)C1CN(Cc2cn(Cc3ccccc3Cl)nn2)S(=O)(=O)C1 (stereo not given),.,.,-3,.,.,.
O=C(CSc1cccc[n+]1[O-])N1CCCCCC1,-1,-1,-3,-7,.,.
CCOC(=O)CSC1=C(C#N)C(c2ccc(Cl)cc2)CC(=O)N1 (stereo not given),-1,-2,-10,-14,.,.
Cc1nc(SCC(=O)O)c2oc3ccccc3c2n1,0,-1,4,-6,.,.
Nc1c(C(=O)NCC(O)c2ccccc2)cnn1-c1ccccc1 (stereo not given),.,.,5,.,.,.
Cc1ccc(OCCN2CCN(c3ncnc4sc(C)c(C)c34)CC2)cc1,2,2,5,92*,98*,93*
O=C1NC[C@H](c2ccccc2)OC(=O)[C@@H](Cc2ccc(F)cc2)CC/C=C/C[C@H]1CC(=O)N(CCO)Cc1ccccc1,-2,.,-3,49,37,31
Cc1cc(C(=O)COC(=O)c2ccccc2Br)c(C)n1CC1CCCO1 (stereo not given),0,-1,2,89*,81*,71*
